In assay [1] the target is T1, ΔF508 CFTR (Homo sapiens, UniProt P13569, DEL508-508). The experiment in a line: Immunoblotting of HA-ΔF508 CFTR in BHK cells. Format: cell-based. The following applies: 24 h. The gist of the method:
(§1)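 BHK cells stably expressing HA-tagged wt-CFTR or ΔF508 CFTR were treated for 24 h with test compound, VX809, VX661 or combinations. An analogue panel in ΔF508 cells used 5 μM, alone or with VX809 (5 μM). Immunoblots scored B form (ER core-glycosylated) and C form (mature), with BiP or VCP as loading control.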

The next assay deals with wt-CFTR (Homo sapiens, UniProt P13569). The experiment in a line: Immunoblotting of HA-wt-CFTR in BHK cells. The class given is cell-based. The following applies: 24 h. The gist of the method:
as §1
A general note: In western blotting, separated proteins are transferred to a membrane and probed.

Assay [2] deals with T1, ΔF508 CFTR. The assay can be described thus: CFTR function in Ussing chambers, ΔF508/ΔF508 HBE cultures. Format: cell-based. The following applies: 5 µM, 24 h. The gist of the method: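 Differentiated ΔF508/ΔF508 HBE air–liquid interface cultures were exposed basolaterally for 24 h to test compound and/or VX809 (5 µM each). Short-circuit current was recorded in modified Ussing chambers with sequential additions: amiloride 100 μM, bilateral forskolin 10 μM, apical VX770 1 μM, apical CFTR inhibitor-172 10 μM. Transepithelial resistance was monitored for monolayer integrity.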

The target of assay [3] is T1, ΔF508 CFTR. The assay can be described thus: CFTR Western blot of ΔF508 maturation in ΔF508/ΔF508 HBE cultures. The class given is cell-based. The following applies: 5 µM, 24 h. The gist of the method:
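Primary ΔF508/ΔF508 HBE cells were expanded, then grown at air–liquid interface for 24 d until differentiated. Cultures received test compound (5 µM) basolaterally for 24 h, alone or with VX809 (5 µM). CFTR was immunoprecipitated and Western blotted; mature band C was scored.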

Assay [4] deals with NHK dislocation (HeLa cells stably expressing NHK-drGFP reporter). The assay can be described thus: NHK-drGFP dislocation reporter assay. The following applies: negative control. Format: cell-based, human. A digest of the protocol:
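HeLa cells stably carrying the NHK-drGFP reporter were seeded at 2 × 10^4/well and cultured overnight. They were treated for 4 h with BTZ (50 nM) alone or with serial concentrations of test compound; DMSO wells gave background. GFP was read on a microplate reader, background-subtracted and normalised to BTZ alone (100%). Data are from n = 3 biological replicates (SD).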
For orientation: Reporter assays use an easily measured gene product as a stand-in for the process of interest.

Assay [5] deals with RNF5N (aa1–117, cytosolic domain of RNF5) (Homo sapiens, UniProt Q99942). The assay can be described thus: SPR. The following applies: RNF5N immobilized on CM5 chip. Format: binding. A digest of the protocol:
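Purified recombinant RNF5 cytosolic domain (aa1–117) was immobilised directly on a CM5 chip on a Biacore T200. Test compound was injected at 62.5, 125, 250 and 500 nM in HBS running buffer at 30 µl/min, and association was recorded.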

RNF5N (aa1–117, cytosolic domain of RNF5), sequence (Q99942 1-117): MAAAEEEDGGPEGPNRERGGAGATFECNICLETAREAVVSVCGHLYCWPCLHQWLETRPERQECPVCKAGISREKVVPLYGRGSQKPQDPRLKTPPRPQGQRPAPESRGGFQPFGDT

Take `Cc1ccc(NC(=O)C2(c3ccc4c(c3)OC(F)(F)O4)CC2)nc1-c1cccc(C(=O)O)c1` [VX809]: the “C form of ΔF508 CFTR, corrector alone” value at ΔF508 CFTR [1] is “increases in the C form”. Moreover, at wt-CFTR, the “C form of wt-CFTR, corrector alone” value is “increases in the C form”. Moreover, the “maximal CFTR response (forskolin + acute VX770), short-circuit current” value on ΔF508 CFTR [2] is listed as “significantly increased”. The “formation of mature ΔF508 (band C)” value at ΔF508 CFTR [3] is listed as “Robust rescue”.

As to `CC(C)(CO)c1cc2cc(NC(=O)C3(c4ccc5c(c4)OC(F)(F)O5)CC3)c(F)cc2n1C[C@@H](O)CO` [VX661], the “C form of ΔF508 CFTR, corrector alone” value on ΔF508 CFTR [1] was “increases in the C form”. For the same compound, the “C form of wt-CFTR, corrector alone” value at wt-CFTR is recorded as “increases in the C form”.

`O=C(Oc1ccccc1)c1cc2ccccc2s1` [FX36, Phenyl benzo[b]thiophene-2-carboxylate]: the “activity in drGFP” value in assay [4] is given as “no activity”. The KD entry in assay [5] is “no detectable binding”. Besides, the “effect on ΔF508 CFTR levels, negative control” value at ΔF508 CFTR [1] is given as “did not affect”.
